Most compounds without a hit are left out; they make up all but 4% or so of the library.
Statin myotox sup – suppressors of statin myotoxicity in C2C12 myotubes, primary screen, cell-based, single point, plate reader; C2C12 myotubes + simvastatin, ATP luminescence, 48 h; scaled: DMSO 0, geranylgeraniol control 100; rescue of ATP level, % at 7.49 µM; hit rate 0.78% among 330,000;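 active = mean ATP rescue above about 67%, or every replicate alone reaching that limit, limit read from the data, passing the limit was not always enough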;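 also: myotubes were challenged with 10 µM simvastatin during compound exposure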
FGF22 binding – binders of human FGF22 protein, primary screen, FGF22 synaptogenesis inhibitor project, biophysical, thermal shift, single point | hit rate 1.5% among 340,000 | activity (Tm shift, normalised), % at 9.99 µM | recombinant FGF22 thermal shift, SYPRO orange fluorescence; percent of sucrose octasulfate shift, DMSO zero | Fibroblast growth factor 22 (Homo sapiens), Q9HCT0 | AID 651658, 2012;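 active = mean Tm shift, scaled 0 neutral to 100 positive control, at about 1.3% or above, every replicate too, limit read from the data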
Target sequence (Q9HCT0 whole entry, looked up): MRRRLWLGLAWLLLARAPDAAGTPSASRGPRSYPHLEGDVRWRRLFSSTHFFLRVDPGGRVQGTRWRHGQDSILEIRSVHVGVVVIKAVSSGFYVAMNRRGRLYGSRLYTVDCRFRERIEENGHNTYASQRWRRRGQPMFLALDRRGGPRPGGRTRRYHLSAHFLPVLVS
E-sel inducer – E-selectin induction in HUVECs, primary screen, imaging, HUVEC, immunofluorescence imaging, single point; activation, % at 7.58 µM; P16581; hit rate 0.37% among 260,000; normalized: neutral wells 0, TNF-alpha wells 100;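 active = mean E-selectin-positive cell signal at least 10% of the positive control, reached in at least 60% of replicates, without over 20% cell loss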
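System: HUVEC / Compound: single concentration / Signal: immunofluorescence imaging / Read-out: percent E-selectin-positive cells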
SIRT5 block – SIRT5 desuccinylase inhibitors, primary screen, biochemical, fluorescence imaging, single point, set 5. Purified SirT5, succinyl-peptide AMC, trypsin-coupled fluorescence. inhibition, % at 15 µM. hit rate 1.1% among 330,000. AID 652115, 2013; in the data active = inhibition above about 15%
Target sequence (Q9NXA8 whole entry, looked up): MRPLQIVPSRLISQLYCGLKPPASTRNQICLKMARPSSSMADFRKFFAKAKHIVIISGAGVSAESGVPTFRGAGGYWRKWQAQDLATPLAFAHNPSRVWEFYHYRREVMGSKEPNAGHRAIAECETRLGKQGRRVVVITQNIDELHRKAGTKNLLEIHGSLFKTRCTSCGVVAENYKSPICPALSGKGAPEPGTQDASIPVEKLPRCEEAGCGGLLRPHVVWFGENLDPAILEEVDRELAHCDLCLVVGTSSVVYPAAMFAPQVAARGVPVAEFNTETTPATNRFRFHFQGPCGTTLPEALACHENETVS
Ecoli rRNA inh – reduced GFP signal of wild-type E. coli, primary screen, bacterial rRNA inhibitor project, GFP/RFP fluorescence, OD600, single point. hit rate 1.6% among 350,000. GFP signal change (wild-type ribosome), % (test concentration not listed). E. coli WT GFP vs humanized-ribosome RFP mutants, 24 h; active compounds read low; DMSO median 0, no signal -100;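 active = significant combined selectivity score with lowered wild-type GFP, culture density cut under 30%, mutant RFP and density less affected; inactive = any of these conditions unmet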
FN deposition inh – inhibitors of fibronectin matrix deposition, primary screen, AH1F cells, Alexa488-fibronectin fluorescence, plate reader; AH1F fibroblasts, overnight; hit rate 0.086% among 350,000; inhibition, % at 12.6 µM; AID 743247, 2014;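 active = mean inhibition across replicates of 30% or more, regardless of how many single replicates reach that level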
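test system = AH1F fibroblasts assembling fluorescent fibronectin matrix | quantity = 10000 AH1F cells per well | buffer or medium = DMEM plus 2% serum, read in PBS | doses = single dose, pinned | incubation = 1 h cell attachment, overnight exposure to compound and label | detection = fluorescence at 485 nm excitation, 525 nm emission | read-out basis = inhibition from reduced deposited-fibronectin fluorescence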
Hits are given with their value; i = inactive; nt = no result shown; + = active, no number; ! = not confirmed by another sample.

SMILES	Statin myotox sup	FGF22 binding	E-sel inducer	SIRT5 block	Ecoli rRNA inh	FN deposition inh
COc1ccccc1S(=O)(=O)N[C@H]1CC[C@@H](CCNC(=O)C2CC2)O[C@@H]1CO	i	i	i	i	i	i
CC(C)NC(=O)Nc1ccc2c(c1)C(=O)N([C@@H](C)CO)C[C@@H](C)[C@H](CN(C)C(=O)CCC(F)(F)F)OCCCC[C@@H](C)O2	nt	i	i	i	i	i
CN(CCOc1ccc(Cl)c(Cl)c1)Cc1ccccc1	i	i	nt	i	-29.5	i
CCN1CCN(C(=O)/C(C#N)=C/c2ccc(OC(F)F)cc2)CC1	i	i	nt	18	i	i
CCCNC(=O)[C@@H]1[C@@H](CO)[C@@H]2Cn3c(ccc(-c4ccccc4OC)c3=O)[C@@H]2N1S(C)(=O)=O	nt	nt	i	i	i	nt
CC(C)c1ccc2oc(=O)cc(CN3CCCCC3)c2c1	i	i	nt	i	-21.4	i
CS(=O)(=O)N1CCc2cc(S(=O)(=O)N3CCCCC3)ccc21	nt	43	nt	i	i	i
S=c1[nH]nc(SCc2ccccc2)c2[nH]cnc12	i	i	i	nt	-17	i
COc1c(F)c(F)c(C(=O)Nc2ccc3oc(-c4ccncc4)nc3c2)c(F)c1F	i	nt	nt	nt	nt	nt
Cc1ccc(S(=O)(=O)OCC(=O)Nc2ccc(C(=O)O)c(O)c2)cc1	nt	i	nt	53.4	nt	i
CC(=O)Oc1cc2oc(=O)cc(C)c2cc1Cl	i	i	i	i	-26.2	i
COc1ccc(OCCNS(=O)(=O)c2ccc3oc4ccccc4c3c2)cc1	100.9	nt	nt	nt	nt	i
COc1ccc2nc(NC(=O)c3ccccc3C(=O)O)sc2c1	i	i	i	i	i	i
c1ccc(CNCCCn2cnc3c(OCc4ccccc4)ncnc32)cc1	i	i	i	nt	i	i
O=C(NN=Cc1ccccc1O)c1cccc([N+](=O)[O-])c1	i	i	i	i	-27.1	i
COc1ccccc1CNC(=O)CSc1ccccc1	nt	i	nt	i	i	i
c1ccc(CSc2nc3ccccc3[nH]2)cc1	i	i	i	i	-21.9	i
CC1=C(C(=O)OC(C)C)C(c2ccc(Cl)cc2)n2c(sc(=Cc3ccc(OCC(=O)O)cc3)c2=O)=N1 (centres undefined)	i	4.2	i	nt	i	i
CCOC(=O)c1csc(NC(=O)c2ccc(OCC)cc2)n1	nt	43.1	nt	i	i	i
COc1cc(C(=O)N2CCN(C(=O)COc3ccc4ccccc4c3)CC2)cc(OC)c1OC	i	nt	nt	nt	nt	nt
Cc1ccc(S(=O)(=O)N(CC(=O)N/N=C\c2cccs2)c2cccc3cccnc23)cc1	nt	i	i	i	nt	i
COc1ccc(OCC(=O)NNC(=O)Cc2coc3cc(OC)ccc23)cc1	nt	nt	i	nt	nt	i
Cc1ccn2cc(-c3ccc(NC(=O)c4ccco4)cc3)nc2c1	i	nt	nt	nt	nt	32
COc1cccc(OCc2cc(C(=O)NCc3ccc4c(c3)OCO4)no2)c1	i	i	nt	i	-33	i
COc1ccc2c3c([nH]c2c1)[C@H](CO)N(C(=O)CC1CC1)CC31CCN(Cc2ccncc2)CC1	nt	nt	nt	nt	i	i
SMILES	Statin myotox sup	FGF22 binding	E-sel inducer	SIRT5 block	Ecoli rRNA inh	FN deposition inh
OC(CSc1c(Cl)cccc1Cl)CN1CCN(c2ccccc2F)CC1 (centres undefined)	171.6	nt	nt	nt	nt	i
O=C(NCc1ccc2c(c1)OCO2)C(C(=O)c1ccccc1)n1cc(Cl)ccc1=O (centres undefined)	nt	i	nt	i	i	i
CCOc1ccccc1NC(=O)C(OC(=O)c1ccc(NC(=O)CC#N)cc1)c1ccccc1 (centres undefined)	nt	i	i	i	i	i
Cc1ccc(S(=O)(=O)Nc2ccc3c(c2)CC(=O)N([C@H](C)CO)C[C@H](C)[C@@H](CN(C)Cc2ccc4c(c2)OCO4)O3)cc1	76	i	i	i	i	nt
CCOC(=O)c1ccc(NC(=O)Cn2nnc(-c3ccccc3C)n2)cc1	i	nt	nt	nt	nt	nt
COc1cccc(S(=O)(=O)N(C)C[C@@H]2Oc3cc(C4=CCCCC4)ccc3S(=O)(=O)N([C@H](C)CO)C[C@@H]2C)c1	i	i	nt	26	nt	nt
C[C@H](CO)N1C[C@H](C)[C@H](CN(C)Cc2ccc(C(=O)O)cc2)Oc2c(NC(=O)Nc3ccc4c(c3)OCO4)cccc2C1=O	nt	i	i	i	i	i
CC(C)NC(=O)N(C)C[C@H]1Oc2ccc(NC(=O)Cc3ccccc3)cc2C(=O)N([C@H](C)CO)C[C@@H]1C	i	i	i	20!	i	i
Cc1ccc(C2c3c(n[nH]c3C)C(=O)N2Cc2ccccc2)cc1 (centres undefined)	nt	i	i	nt	i	i
COc1ccc(-c2ccc3c(c2)C2CC3CCN2C(=O)OCc2ccccc2)cc1 (centres undefined)	i	i	nt	i	i	+
COc1ccc(CCNS(=O)(=O)c2ccc3c(c2)NC(=O)CS3)cc1OC	i	i	114	i	i	i
Cc1cc(C)nc(N2CCCC(C(=O)NCc3ccc4c(c3)OCO4)C2)n1 (centres undefined)	nt	43.3	i	i	i	i
COc1ccc2nc(NC(=O)CSc3nc(SC)ns3)sc2c1	nt	i	nt	i	i	nt
COCC(=O)Nc1ccc2c(c1)OC[C@@H](C)N(CC1CCCCC1)C[C@@H](C)[C@@H](OC)CN(C)C2=O	nt	nt	nt	nt	i	i
CC(=O)N1CCCCN2[C@H](CO)[C@@H](c3ccc(-c4ccncc4)cc3)[C@@H]2C1	i	i	i	i	i	nt
O=C(Oc1c(-c2ccccc2)c(=O)n2c3c(cccc13)CC2)c1ccccc1	nt	i	i	i	-28.1	i
Cn1nnc2cc(NC(=O)Nc3ccccc3F)ccc21	i	i	nt	i	i	i
COc1ccc(OC)c(NC2c3ncccc3C(=O)N2Cc2ccco2)c1 (centres undefined)	i	i	nt	16.0	i	nt
O=C(CCCN1C(=O)/C(=C/c2ccc3c(c2)OCO3)SC1=S)Nc1cccc(C(=O)O)c1	i	nt	i	i	i	nt
CC(C)NC(=O)N(C)C[C@H]1OCc2cn(nn2)CCCC(=O)N([C@@H](C)CO)C[C@@H]1C	i	i	i	i	i	i
CCCNC(=O)N1[C@@H](CO)[C@@H]2c3ccccc3N(C(=O)Nc3ccccc3)C[C@@H]21	i	i	i	i	i	i
C[C@@H]1CN([C@H](C)CO)C(=O)c2cc(C#C[C@@H](C)O)cnc2O[C@@H]1CN(C)C(=O)c1ccc(F)cc1	i	i	i	i	i	nt
CCc1ccc(-c2cc3c(=O)n(CC(=O)NCCCN4CCC(Cc5ccccc5)CC4)nc(C)n3n2)cc1	i	i	i	i	i	i
O=C(Nc1cc(F)ccc1F)N1C[C@H]2[C@@H](c3ccccc31)[C@H](CO)N2Cc1ccncc1	i	i	i	i	i	nt
